For 37 sequences, folding enthalpy and Tm results are on record in the array DNA melting data of Ke et al. (doi:10.1101/2024.01.08.574731).

The nature of series [1]: folding enthalpy; higher = less favourable; fluorescence melt of hairpins on a sequencing array, two-state fit. Conditions: sodium 0.088 M. In a few lines:
(§1)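 With Cy3 and quencher oligos annealed, library hairpins on a sequenced MiSeq flow cell were imaged for Cy3 fluorescence in 50 mM Na-HEPES pH 8.0, 25 mM NaCl, in 2.5 °C steps up to 60 °C. Melting temperature and folding enthalpy were derived from bootstrapped two-state fits of signals normalised to pre-quench Cy3 and to control constructs. Four replicates were combined by inverse variance, with fitted temperatures raised by 9.35 °C to match UV melts.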

Series [2] in a line: melting temperature; fluorescence melt of hairpins on a sequencing array, two-state fit, raised by 9.35 °C to match UV melts. Conditions: sodium 0.088 M. The method, boiled down:
as §1

For GGTTGCGAAAGCACGACC ((((((....)))..))), in series [1], the folding enthalpy was -15.8 kcal/mol. In addition, in series [2], the Tm was 40.6 °C.
As to GGTTGCGAAAGCATAACC ((((((....)))..))), the folding enthalpy in series [1] was -20.5 kcal/mol. Moreover, in series [2], the Tm amounted to 45.9 °C.
With GGTTGCGAAAGCATCACC ((((((....)))..))), the folding enthalpy in series [1] is -13 kcal/mol. The Tm in series [2] amounted to 36.2 °C.
Take GGTTGCGAAAGCATTACC ((((((....)))..))): in series [1], the folding enthalpy was -17.7 kcal/mol. In addition, the Tm in series [2] amounted to 37.8 °C.
For the sequence GGTTGCGGAAACGCAGCC ((.((((....)))).)), the folding enthalpy in series [1] was -39.2 kcal/mol. Besides, the Tm in series [2] came to 63.5 °C.
Turning to GGTTGCGGAAACGCGACC (((.(((....))).))), the folding enthalpy in series [1] was -37.7 kcal/mol. In addition, the Tm in series [2] was 65.8 °C.
On to GGTTGGACGAAAGTCACC (((..(((....)))))), for which the folding enthalpy in series [1] is -12.2 kcal/mol. For the same sequence, the Tm in series [2] amounted to 34.1 °C.
For GGTTGGCGAAAGCCTACC (((.(((....))).))), the folding enthalpy in series [1] was -25.3 kcal/mol. In series [2], the Tm was found to be 59.6 °C.
The matching figures for GGTTGGGGAAACTCGACC (((.(.(....).).))): -23.2 kcal/mol and 39.5 °C.
The matching figures for GGTTGTACGAAAGTAACC (((..(((....)))))): -20.9 kcal/mol and 38 °C.
Take GGTTGTCGAAAGACCACC (((.(((....))).))): in series [1], the folding enthalpy is -26.2 kcal/mol. The Tm in series [2] is 48.3 °C.
The matching figures for GGTTGTGGAAACACAGTC (..((((....))))..): -13.2 kcal/mol and 29.1 °C.
On to GGTTGTGGAAACATAGCC ((.(.((....)).).)), for which, in series [1], the folding enthalpy is -19.1 kcal/mol. The Tm in series [2] is 31.6 °C.
For GGTTTACCGAAAGGTACC (((..(((....)))))), in that order: -9.75 kcal/mol and 32.4 °C.
For the sequence GGTTTAGGAAACTAAACC (((((((....))))))), in series [1], the folding enthalpy was -54.6 kcal/mol. Further, in series [2], the Tm came out at 54.2 °C.
On to GGTTTCGAAAGAAATACC ((((((....)))..))), for which the folding enthalpy in series [1] is -19.6 kcal/mol. Also, the Tm in series [2] is 32.7 °C.
Regarding GGTTTCGAAAGAACCACC ((((((....)))..))), the folding enthalpy in series [1] was -17.1 kcal/mol. The Tm in series [2] worked out at 34.4 °C.
Regarding GGTTTCGAAAGAATAACC ((((((....)))..))), in series [1], the folding enthalpy was -20.1 kcal/mol. Besides, in series [2], the Tm came out at 31.5 °C.
On to GGTTTCGAAAGAATACC ((((((....))).))), for which the folding enthalpy in series [1] is -25.6 kcal/mol. In series [2], the Tm came out at 38 °C.
On to GGTTTCGAAAGAATTACC ((((((....)))..))), for which, in series [1], the folding enthalpy is -14.2 kcal/mol. The Tm in series [2] stood at 27.9 °C.
As for GGTTTCGGAAACAAAACC (((((.(....).))))), the folding enthalpy in series [1] was -22.7 kcal/mol. Further, the Tm in series [2] is 36.6 °C.
Take GGTTTCGGAAACGAAACC (((((((....))))))): in series [1], the folding enthalpy is -46 kcal/mol. The Tm in series [2] was found to be 66.5 °C.
The matching figures for GGTTTGCGAAAGCATACC (((.(((....))).))): -40.6 kcal/mol and 52.9 °C.
GGTTTGGCGAAAGCCACC (((..(((....)))))): the folding enthalpy in series [1] was -8.59 kcal/mol. In addition, the Tm in series [2] is 31.9 °C.
As to GGTTTGGGAAACCAAGCC ((.((((....)))).)), in series [1], the folding enthalpy was -33.5 kcal/mol. In addition, the Tm in series [2] was determined as 49.9 °C.
As to GGTTTTCGAAAGAACACC (((.(((....))).))), the folding enthalpy in series [1] is -35.5 kcal/mol. Also, the Tm in series [2] is 42.8 °C.
The matching figures for GGTTTTGAAAAAAACC ((((((....)))))): -26.5 kcal/mol and 51.5 °C.
GGTTTTGGAAACAAAATC (.(((((....))))).): the folding enthalpy in series [1] was -33.4 kcal/mol. Also, the Tm in series [2] is 41.5 °C.
Turning to GGTTTTGGAAACAAAGCC ((.((((....)))).)), the folding enthalpy in series [1] was -29.1 kcal/mol. The Tm in series [2] was determined as 46 °C.
On to GGTTTTTCGAAAGAAACC (((..(((....)))))), for which the folding enthalpy in series [1] was -18.8 kcal/mol. In series [2], the Tm came out at 34 °C.
Turning to GTAAAAACGAAAGTTTAC (((..(((....)))))), the folding enthalpy in series [1] is -11.4 kcal/mol. For the same sequence, the Tm in series [2] was determined as 27.8 °C.
Turning to GTAAAACGAAAGTTCTAC (((.(((....))).))), the folding enthalpy in series [1] was -13.9 kcal/mol. In addition, the Tm in series [2] amounted to 27.6 °C.
The matching figures for GTAAAACGAAAGTTTAC (((.(((....)))))): -17.4 kcal/mol and 35.2 °C.
The matching figures for GTAAACGAAAGTTTAC ((((((....)))))): -35.2 kcal/mol and 56 °C.
The matching figures for GTAAAGCGAAAGCTGTAC (((.(((....))).))): -20.4 kcal/mol and 44.4 °C.
GTAAAGGCGAAAGCCTAC (((..(((....)))))): in series [1], the folding enthalpy is -10 kcal/mol. The Tm in series [2] came out at 35 °C.
GTAAATGGAAACGTTTAC (((((.(....).))))): in series [1], the folding enthalpy was -32.9 kcal/mol. For the same sequence, in series [2], the Tm was determined as 35 °C.
